In one assay the target is Neuronal acetylcholine receptor (Rattus norvegicus) (UniProt P04757+P09483+P12389+P12390+P12392+P43144+Q9JLB5+P12391+P43143+P20420+Q05941). Nature of the assay: Percent Inhibition of [3H]cytisine binding at neuronal nicotinic acetylcholine receptor in rat brain at 100 uM. It is filed as tissue-based.
In general, inhibition refers to the drop in the measured response relative to a control, in per cent. Compound `Cc1cc(C2CC3CCC(C2)N3C)on1` (configuration not stated) displayed an inhibition of 40%.

Molecular target in the next assay: not listed separately
Kind of assay: Inhibition of [3H]-cytisine binding to neuronal nicotinic acetylcholine receptor of rat brain. The gist of the method:
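Test compounds run as oxalate salts. Ki values are reported as mean ± SEM of three independent experiments, each performed in triplicate.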
A word on the Ki: it is the equilibrium dissociation constant of an inhibitor or competing ligand from its target. A lower Ki goes with tighter binding. Compound `Cc1cc(C2CC3CCC(C2)N3C)on1` (configuration not stated) yielded a Ki of 194 nM. Same read-out and setting: next, `Clc1ccc([C@H]2CCC3CCC2N3)cn1` (some centres not stated): 1.04 nM; `Clc1ccc(C2CC3CC[C@@H]2N3)cn1` (some centres not stated): 0.79 nM; `Cc1cc(C2CC3CCC(C2)N3)on1` (stereo in doubt; 15a): 18000 nM. In turn, `Cc1cc(C2CC[C@H]3CCC2N3C)on1` (some centres not stated) gave an inhibitory constant (Ki) of 1470 nM. Still for that read-out and setting: next, `Cc1cc(C2=CC3CCC(C2)N3)on1` (configuration not stated): 320 nM; `Cc1cc(C2CCC3CC[C@@H]2N3)on1` (some centres not stated): 3 nM. On the same count and under the same terms, under `Cc1cc(C2CC3CCC(C2)N3)on1` (stereo in doubt; 15b) stands 148 nM; under `Cc1cc([C@@H]2CCC3CCC2N3)on1` (some centres not stated), 26000 nM; under `Cc1cc(C2=CC3CCC(C2)N3C)on1` (configuration not stated), 720 nM. The same measure, in the same setting: next, `CN1CCC[C@H]1c1ccccc1`: 8 nM.

These data come from ChEMBL document CHEMBL1147501, “Synthesis and nicotinic acetylcholine receptor binding affinities of 2- and 3-isoxazolyl-8-azabicyclo[3.2.1]octanes” (Bioorg Med Chem Lett, 2004).
